From ChEMBL document CHEMBL2169815, “Synthesis and structure-activity relationships of lapacho analogues. 1. Suppression of human keratinocyte hyperproliferation by 2-substituted naphtho[2,3-b]furan-4,9-diones, activation by enzymatic one- and two-electron reduction, and intracellular generation of superoxide” (J Med Chem, 2012)

What was measured:
HaCaT [1] = assay: Induction of superoxide generation in human HaCaT cells at 5 micomol/L after 18 hrs by flow cytometry (reference value: 367.5 +/- 80.1 ); assay type: functional
How it was run: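 HaCaT cells grown 24 h at 37 °C in DMEM with 10% FBS, then given compound at 5 μM for 18 h (0.1% DMSO final). DHE loaded for 30 min in the dark. Cells trypsinized and 2-OH-E⁺ fluorescence measured by flow cytometry (FL2, 550–600 nm) on 10000 live cells, dead cells gated out. Mean fluorescence intensity, mean ± SD, N = 3. DMSO-only control.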

HaCaT [2] = assay: Antihyperproliferative activity against human HaCaT cells after 48 hrs by phase contrast microscopy; assay type: functional, cell-based
How it was run: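 HaCaT keratinocytes were exposed for 48 h, then dispersed cells were counted under phase contrast. Inhibition was (1 − test/control) × 100, with test N = 3 and control N = 6–8, checked by Student's t test (P < 0.05). IC50 came from nonlinear regression.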

HaCaT [3] = assay: Activity in dicoumarol-treated human HaCaT cells assessed as superoxide generation by flow cytometry (reference value: 407.59 +/- 68.7 ); assay type: functional
[4] = target: T1, NADPH--cytochrome P450 reductase (Homo sapiens, UniProt P16435); assay: Activity of human recombinant cytochrome P450 reductase assessed as rate of superoxide generation measuring SOD-inhibitable reduction of succinoylated cytochrome c per 2 mU enzyme at 100 umol/ml by spectrophotometry in presence of catalase and DTPA (reference value: 0.2 +/- 0.1 micomol/L/min)
T1 sequence (P16435 whole entry): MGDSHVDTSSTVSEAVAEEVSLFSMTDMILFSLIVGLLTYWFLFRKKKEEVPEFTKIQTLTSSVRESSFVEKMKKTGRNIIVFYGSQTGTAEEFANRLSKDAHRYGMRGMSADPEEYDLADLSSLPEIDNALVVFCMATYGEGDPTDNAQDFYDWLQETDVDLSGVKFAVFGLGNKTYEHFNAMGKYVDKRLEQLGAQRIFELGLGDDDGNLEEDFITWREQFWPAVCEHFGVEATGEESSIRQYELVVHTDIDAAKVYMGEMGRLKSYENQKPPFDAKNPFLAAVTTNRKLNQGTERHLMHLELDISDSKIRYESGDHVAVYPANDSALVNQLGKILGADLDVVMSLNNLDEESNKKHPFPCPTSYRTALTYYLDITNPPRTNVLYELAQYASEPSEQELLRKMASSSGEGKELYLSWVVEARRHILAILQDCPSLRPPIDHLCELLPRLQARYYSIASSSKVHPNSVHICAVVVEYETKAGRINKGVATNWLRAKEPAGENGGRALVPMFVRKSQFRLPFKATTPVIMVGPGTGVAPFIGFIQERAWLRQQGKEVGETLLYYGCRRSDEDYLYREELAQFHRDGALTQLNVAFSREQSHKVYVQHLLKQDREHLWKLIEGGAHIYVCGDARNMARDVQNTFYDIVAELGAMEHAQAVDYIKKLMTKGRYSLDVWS

[5] = target: NQO1 protein (Homo sapiens) (UniProt Q3B792); assay: Activity of human recombinant NQO-1 assessed as rate of superoxide generation measuring SOD-inhibitable reduction of succinoylated cytochrome c per unit enzyme at 25 umol/ml by spectrophotometry in presence of catalase and DTPA (reference value: 0.2 +/- 0.1 micomol/L/min)
Chain of NQO1 protein (Homo sapiens) (Q3B792 as listed by the source): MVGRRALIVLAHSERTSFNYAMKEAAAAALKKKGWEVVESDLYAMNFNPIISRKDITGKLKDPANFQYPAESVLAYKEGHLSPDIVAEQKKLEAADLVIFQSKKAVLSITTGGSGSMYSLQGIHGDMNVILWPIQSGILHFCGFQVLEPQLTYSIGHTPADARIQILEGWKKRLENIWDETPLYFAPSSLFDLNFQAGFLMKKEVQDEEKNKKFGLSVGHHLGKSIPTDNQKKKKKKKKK

HaCaT [6] = assay: Induction of superoxide generation in human HaCaT cells at 50 uM after 30 min by flow cytometry (reference value: 7.1 +/- 5.2 ); assay type: functional
HaCaT [7] = assay: Cytotoxicity against human HaCaT cells assessed as LDH release at 2 uM after 4 hrs by UV method; assay type: cell-based
How it was run: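 HaCaT cells were given compound at 2 μM for 4 h at 37 °C. Extracellular LDH in the supernatant was read by the UV method with pyruvate and NADH and reported as mU/mL. Vehicle control was 0.2% DMSO in medium; Brij 35 plus ultrasound was the positive control. N = 3.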

HaCaT [8] = assay: Ratio of compound IC50 to anthralin IC50 for human HaCaT cells; assay type: functional
HaCaT [9] = assay: Ratio of compound IC50 to beta-lapachone IC50 for human HaCaT cells; assay type: functional

O=C1c2ccccc2C(=O)c2occc21
Flu intensity (HaCaT [1]): 452.5
IC50 (HaCaT [2]): 3850 nM
Flu intensity (HaCaT [3]): 601.1
Activity [4]: 2.2 µmol/L/min
Activity [5]: 0.4 µmol/L/min
Flu intensity (HaCaT [6]): 13

O=C1c2ccccc2C(=O)c2oc(/C=N/O)cc21
IC50 (HaCaT [2]): 2340 nM

O=C(c1cccnc1)c1cc2c(o1)C(=O)c1ccccc1C2=O
IC50 (HaCaT [2]): 370 nM
Activity (HaCaT [7]): 202 mU/ml

O=C1c2ccccc2C(=O)c2oc(/C=C/c3ccccc3)cc21
IC50 (HaCaT [2]): > 30000 nM

O=C(OC1CCCCC1)c1cc2c(o1)C(=O)c1ccccc1C2=O
IC50 (HaCaT [2]): 2930 nM

O=C1c2ccccc2C(=O)c2oc(-c3nnn[nH]3)cc21
IC50 (HaCaT [2]): > 30000 nM
Activity (HaCaT [7]): 380 mU/ml

CCC(=O)c1cc2c(OC)c3ccccc3c(OC)c2o1
IC50 (HaCaT [2]): > 30000 nM

COC(=O)c1cc2c(o1)C(=O)c1ccccc1C2=O
IC50 (HaCaT [2]): 920 nM
Activity (HaCaT [7]): 190 mU/ml

CC(C)OC(=O)c1cc2c(o1)C(=O)c1ccccc1C2=O
IC50 (HaCaT [2]): 990 nM

O=C(OCc1ccco1)c1cc2c(o1)C(=O)c1ccccc1C2=O
IC50 (HaCaT [2]): 8230 nM

O=C(Oc1ccccc1)c1cc2c(o1)C(=O)c1ccccc1C2=O
IC50 (HaCaT [2]): > 30000 nM

O=C(O)/C=C/c1cc2c(o1)C(=O)c1ccccc1C2=O
IC50 (HaCaT [2]): > 30000 nM

Cc1cc2c(o1)C(=O)c1ccccc1C2=O
Flu intensity (HaCaT [1]): 420.2
IC50 (HaCaT [2]): 7540 nM
Flu intensity (HaCaT [3]): 830.9
Activity [4]: 1.2 µmol/L/min
Activity [5]: 0.2 µmol/L/min
Flu intensity (HaCaT [6]): 6.4

CCOC(=O)C(=Cc1cc2c(o1)C(=O)c1ccccc1C2=O)C(=O)OCC
IC50 (HaCaT [2]): 1110 nM
Activity (HaCaT [7]): 186 mU/ml

CCOC(=O)/C=C/c1cc2c(o1)C(=O)c1ccccc1C2=O
IC50 (HaCaT [2]): 2510 nM

CC1(C)CCC2=C(O1)c1ccccc1C(=O)C2=O [LAPACHONE]
IC50 (HaCaT [2]): 900 nM
Activity (HaCaT [7]): 268 mU/ml

O=C(c1ccco1)c1cc2c(o1)C(=O)c1ccccc1C2=O
IC50 (HaCaT [2]): 550 nM
Activity (HaCaT [7]): 167 mU/ml

CC(=O)Oc1c2ccccc2c(OC(C)=O)c2oc(C(=O)c3ccccc3)cc12
IC50 (HaCaT [2]): 920 nM
Activity (HaCaT [7]): 193 mU/ml

O=C1c2c(O)cccc2Cc2cccc(O)c21 [ANTHRALIN]
Activity (HaCaT [7]): 239 mU/ml

O=C(c1ccccc1)c1cc2c(o1)C(=O)c1ccccc1C2=O
IC50 (HaCaT [2]): 720 nM
Activity (HaCaT [7]): 318 mU/ml

O=Cc1cc2c(o1)C(=O)c1ccccc1C2=O
IC50 (HaCaT [2]): 2760 nM
Activity (HaCaT [7]): 186 mU/ml

CCOC(=O)c1cc2c(o1)C(=O)c1ccccc1C2=O
IC50 (HaCaT [2]): 610 nM
Activity (HaCaT [7]): 187 mU/ml

CC1=CC(=O)c2ccccc2C1=O [MENADIONE]
Flu intensity (HaCaT [1]): 431.9
IC50 (HaCaT [2]): 15800 nM
Flu intensity (HaCaT [3]): 457.2
Activity [4]: 2.1 µmol/L/min
Activity [5]: 1 µmol/L/min
Flu intensity (HaCaT [6]): 44

CCN(CC)C(=O)c1cc2c(o1)C(=O)c1ccccc1C2=O
IC50 (HaCaT [2]): 240 nM
Activity (HaCaT [7]): 226 mU/ml

CC(C)C(=O)c1cc2c(o1)C(=O)c1ccccc1C2=O
IC50 (HaCaT [2]): 440 nM

O=C(O)c1cc2c(o1)C(=O)c1ccccc1C2=O
IC50 (HaCaT [2]): > 30000 nM

CCc1noc(-c2cc3c(o2)C(=O)c2ccccc2C3=O)n1
Flu intensity (HaCaT [1]): 1287
IC50 (HaCaT [2]): 170 nM
Flu intensity (HaCaT [3]): 1279
Activity [4]: 1.8 µmol/L/min
Activity [5]: 1.9 µmol/L/min
Flu intensity (HaCaT [6]): 17
Activity (HaCaT [7]): 157 mU/ml
Ratio IC50 (HaCaT [8]): 4
Ratio IC50 (HaCaT [9]): 5

N#Cc1ccc(/C=C/c2cc3c(o2)C(=O)c2ccccc2C3=O)cc1
IC50 (HaCaT [2]): 7730 nM

O=C(OCc1ccccc1)c1cc2c(o1)C(=O)c1ccccc1C2=O
IC50 (HaCaT [2]): > 30000 nM

CC(C)COC(=O)c1cc2c(o1)C(=O)c1ccccc1C2=O
IC50 (HaCaT [2]): 2860 nM

CCCOC(=O)c1cc2c(o1)C(=O)c1ccccc1C2=O
IC50 (HaCaT [2]): 1320 nM

CC(=O)c1cc2c(o1)C(=O)c1ccccc1C2=O [NAPABUCASIN]
Flu intensity (HaCaT [1]): 725.5
Flu intensity (HaCaT [3]): 741.4
Activity [4]: 3 µmol/L/min
Activity [5]: 1.4 µmol/L/min
Flu intensity (HaCaT [6]): 20.5
Activity (HaCaT [7]): 255 mU/ml

CCC(=O)c1cc2c(OC(C)=O)c3ccccc3c(OC(C)=O)c2o1
IC50 (HaCaT [2]): 800 nM
Activity (HaCaT [7]): 185 mU/ml

CCC(=O)c1cc2c(o1)C(=O)c1ccccc1C2=O
IC50 (HaCaT [2]): 630 nM
Activity (HaCaT [7]): 270 mU/ml

O=C1c2ccccc2C(=O)c2oc([N+](=O)[O-])cc21
IC50 (HaCaT [2]): 2000 nM

O=C(OCc1cccs1)c1cc2c(o1)C(=O)c1ccccc1C2=O
IC50 (HaCaT [2]): 14300 nM

CCc1cc2c(o1)C(=O)c1ccccc1C2=O
IC50 (HaCaT [2]): 12200 nM

COc1c2ccccc2c(OC)c2oc(C(=O)c3ccccc3)cc12
IC50 (HaCaT [2]): > 30000 nM

N#Cc1cc2c(o1)C(=O)c1ccccc1C2=O
IC50 (HaCaT [2]): 890 nM
Activity (HaCaT [7]): 181 mU/ml

O=C(c1cc2c(o1)C(=O)c1ccccc1C2=O)c1cccs1
IC50 (HaCaT [2]): 670 nM
Activity (HaCaT [7]): 169 mU/ml
